Legend:
[1] = target: Glutamate NMDA receptor; test: Concentration required for 50% inhibition of [3H]-MK-801 binding to N-methyl-D-aspartate glutamate receptor in rat cortical slice preparation
Outline: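 Fully stimulated rat brain membranes prepared by the Ransom and Stec method. Otherwise per an earlier protocol. At least three independent experiments per value.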

[2] = target: Glutamate NMDA receptor; test: Concentration required for 50% inhibition of [3H]-CPP binding to N-methyl-D-aspartate glutamate receptor in rat cortical slice preparation
Outline: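 Rat brain membranes prepared by the Ransom and Stec method. [3H]CPP binding run per an earlier protocol, but ended by filtration through GF/B filters presoaked in 0.1% polyethyleneimine instead of centrifugation. At least three independent experiments per value.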

[3] = target: T1, Glutamate receptor ionotropic, AMPA (Rattus norvegicus, UniProt P19490+P19491+P19492+P19493); test: Concentration required for 50% inhibition of [3H]AMPA binding to AMPA receptor in rat cortical slice preparation
[4] = target: T1, Glutamate receptor ionotropic, AMPA; test: Concentration required for 50% inhibition of [3H]Glu binding to AMPA receptor in rat cortical slice preparation in the presence of 2.5 mM CaCl2
[5] = target: Glutamate receptor ionotropic, kainate; test: Concentration required for 50% inhibition of [3H]-kainic acid binding to ionotropic glutamate receptor ionotropic kainate in rat cortical slice preparation

Row | SMILES | IC50 [1] [µM] | IC50 [2] [µM] | IC50 [3] [µM] | IC50 [4] [µM] | IC50 [5] [µM]
1 | CCCCCCCCc1c(O)noc1CC(N)C(=O)O (configuration not stated) | > 100 | > 100 | > 100 | 0.02 | > 100
2 | NC(Cc1onc(O)c1CCO)C(=O)O (configuration not stated) | > 100 | > 100 | 2 | 0.14 | > 100
3 | CCCCc1c(O)noc1CC(N)C(=O)O (configuration not stated) | > 100 | > 100 | 2 | 0.18 | > 100
4 | CC(C)(C)c1onc(O)c1CC(N)C(=O)O (configuration not stated) | > 100 | > 100 |  |  | 
5 | Cc1c(O)noc1CC(N)C(=O)O (configuration not stated) | > 100 | > 100 | 0.6 | 0.18 | > 100

— ChEMBL document CHEMBL1126255, “Excitatory amino acid receptor ligands. Synthesis and biological activity of 3-isoxazolol amino acids structurally related to homoibotenic acid” (J Med Chem, 1992)
